According to ChEMBL document CHEMBL1122437, “beta 1-selective adrenoceptor antagonists. 1. Synthesis and beta-adrenergic blocking activity of a series of binary (aryloxy)propanolamines” (1983):
Active and inactive are the calls of the source. The rule behind the calls is not given here.

Key:
[1] = target: Beta-1 adrenergic receptor (Rattus norvegicus) (UniProt P18090); assay: Beta-1 adrenergic receptor blockade measured as inhibition of tachycardia caused by isoprenaline in anesthetized rats when administered intravenously; inactive; format: functional
Chain of Beta-1 adrenergic receptor (Rattus norvegicus) (P18090 whole entry, looked up): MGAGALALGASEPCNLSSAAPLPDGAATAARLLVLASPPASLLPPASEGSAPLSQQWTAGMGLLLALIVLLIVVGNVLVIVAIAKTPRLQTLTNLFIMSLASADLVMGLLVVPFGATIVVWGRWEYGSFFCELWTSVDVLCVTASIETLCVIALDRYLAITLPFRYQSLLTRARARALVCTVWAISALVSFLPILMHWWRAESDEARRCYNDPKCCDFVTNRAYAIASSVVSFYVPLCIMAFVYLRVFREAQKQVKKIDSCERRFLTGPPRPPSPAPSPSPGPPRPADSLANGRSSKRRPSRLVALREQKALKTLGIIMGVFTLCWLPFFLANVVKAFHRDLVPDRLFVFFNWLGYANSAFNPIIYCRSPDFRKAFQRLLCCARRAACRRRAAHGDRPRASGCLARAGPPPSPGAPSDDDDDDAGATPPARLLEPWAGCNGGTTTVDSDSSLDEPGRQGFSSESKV
In short: (§1)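 Anesthetized rats with a catheterized carotid artery for blood pressure. Heart rate was taken from the pulse signal by cardiotachometer. Tachycardia to isoprenaline (0.2 µg kg-1 iv) was recorded before and after accumulative iv doses of antagonist (0.1 mL 100 g-1). The value is the iv dose giving 50% reduction of the isoprenaline tachycardia.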

[2] = target: Beta-2 adrenergic receptor (Rattus norvegicus) (UniProt P10608)
Chain of Beta-2 adrenergic receptor (Rattus norvegicus) (P10608 whole entry, looked up): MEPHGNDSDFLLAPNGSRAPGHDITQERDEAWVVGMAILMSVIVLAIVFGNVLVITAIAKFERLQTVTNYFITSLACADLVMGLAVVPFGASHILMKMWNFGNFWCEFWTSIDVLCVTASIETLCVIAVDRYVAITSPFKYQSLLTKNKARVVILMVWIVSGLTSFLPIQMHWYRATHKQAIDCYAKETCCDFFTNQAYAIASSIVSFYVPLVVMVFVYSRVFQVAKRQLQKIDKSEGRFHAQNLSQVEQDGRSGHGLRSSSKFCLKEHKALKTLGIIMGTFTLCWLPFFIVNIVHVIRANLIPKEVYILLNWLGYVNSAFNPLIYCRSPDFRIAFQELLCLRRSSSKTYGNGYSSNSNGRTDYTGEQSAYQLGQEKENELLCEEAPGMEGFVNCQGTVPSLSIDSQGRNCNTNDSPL

[3] = target: Beta-1 adrenergic receptor (Cavia porcellus) (UniProt B0FL73)
Chain of Beta-1 adrenergic receptor (Cavia porcellus) (B0FL73 1-467): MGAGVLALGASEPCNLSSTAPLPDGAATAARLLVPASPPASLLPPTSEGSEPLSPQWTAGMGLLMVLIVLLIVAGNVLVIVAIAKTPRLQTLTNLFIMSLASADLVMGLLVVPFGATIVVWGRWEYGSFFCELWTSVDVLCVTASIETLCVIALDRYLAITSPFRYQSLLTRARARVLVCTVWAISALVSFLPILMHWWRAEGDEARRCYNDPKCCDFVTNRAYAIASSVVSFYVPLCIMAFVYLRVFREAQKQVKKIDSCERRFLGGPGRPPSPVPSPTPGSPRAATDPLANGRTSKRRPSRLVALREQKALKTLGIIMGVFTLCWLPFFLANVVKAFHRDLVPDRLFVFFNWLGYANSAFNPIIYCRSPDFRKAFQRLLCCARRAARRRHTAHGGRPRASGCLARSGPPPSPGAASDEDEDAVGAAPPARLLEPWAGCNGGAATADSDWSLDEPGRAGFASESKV

[4] = target: Beta-2 adrenergic receptor (Cavia porcellus) (UniProt Q8K4Z4)
Chain of Beta-2 adrenergic receptor (Cavia porcellus) (Q8K4Z4 whole entry, looked up): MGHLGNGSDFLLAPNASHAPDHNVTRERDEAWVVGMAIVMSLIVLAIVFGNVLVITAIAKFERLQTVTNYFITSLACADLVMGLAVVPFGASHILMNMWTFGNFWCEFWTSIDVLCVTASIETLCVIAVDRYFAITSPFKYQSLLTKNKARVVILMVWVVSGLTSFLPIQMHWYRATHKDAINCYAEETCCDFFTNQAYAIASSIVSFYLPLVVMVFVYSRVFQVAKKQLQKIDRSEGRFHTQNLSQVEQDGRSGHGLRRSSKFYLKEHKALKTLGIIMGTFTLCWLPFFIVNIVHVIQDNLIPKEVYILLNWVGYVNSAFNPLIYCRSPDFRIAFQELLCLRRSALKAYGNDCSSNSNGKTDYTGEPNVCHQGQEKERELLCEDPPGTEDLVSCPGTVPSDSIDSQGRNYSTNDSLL

[5] = target: Beta-1 adrenergic receptor (Rattus norvegicus) (UniProt P18090); assay: Beta-1 adrenergic receptor blockade measured as inhibition of tachycardia caused by isoprenaline in anesthetized rats when administered intravenously; format: functional; in short: as §1
Rattus norvegicus [6] = species on record: Rattus norvegicus; assay: Ratio of rat Beta-2 to Beta-1 adrenoceptor antagonism; format: functional
In short: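 Anesthetized, carotid-cannulated rats were given isoprenaline (0.2 µg kg-1 iv) before and after accumulative iv antagonist doses. The β1 value is the iv dose halving the tachycardia, read by cardiotachometer from the pulse. The β2 value is the iv dose halving the depressor response. The ratio compares these two doses.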

Rattus norvegicus [7] = assay: Beta-1-adrenoceptor blockade measured as inhibition of tachycardia caused by isoprenaline in anesthetized rats when administered intravenously; format: functional; conditions: iv; in short: as §1

| ED50 [1] | ED50 [2] | Affinity constant [3] [µM] | Affinity constant [4] [µM] | ED50 [5] [mg/kg] | SMILES | Ratio (Rattus norvegicus [6]) | ED50 (Rattus norvegicus [7]) [mg/kg] |
| --- | --- | --- | --- | --- | --- | --- | --- |
| – | – | 0.06 | 0.00085 | 0.082 | CC(C)NC[C@@H](O)COc1ccccc1OCCOCCOCCOc1ccccc1OC[C@@H](O)CNC(C)C | 1.35 | – |
| – | – | 0.004 | 0.17 | 0.491 | CC(C)NC[C@@H](O)COc1ccccc1OCCCCCCCCCCOc1ccccc1OC[C@@H](O)CNC(C)C | 0.26 | – |
| – | – | 1.5 | > 10 | – | CC(C)NC[C@@H](O)COc1ccccc1OCCCCCCCCCCCCCCCCCCCCOc1ccccc1OC[C@@H](O)CNC(C)C | – | – |
| – | – | 0.007 | 0.046 | – | CC(C)NC[C@@H](O)COc1ccccc1OCCCCCCCCOc1ccccc1OC[C@@H](O)CNC(C)C | – | – |
| – | – | 0.2 | 1 | – | CC(C)NC[C@@H](O)COc1ccccc1OCCCCCCCCCCCCCCOc1ccccc1OC[C@@H](O)CNC(C)C | – | – |
| – | – | 1 | 0.015 | – | CC(C)NC[C@@H](O)COc1ccccc1OCCCCCCCCCCCCOc1ccccc1OC[C@@H](O)CNC(C)C | – | – |
| – | – | 0.65 | 4.4e-05 | – | CC(C)NC[C@H](O)COc1ccccc1OCC(O)COc1ccccc1OC[C@@H](O)CNC(C)C | 0.045 | 0.993 |
| – | – | 0.055 | 4e-05 | 0.029 | CC(C)NC[C@H](O)COc1ccccc1OCCOCCOCCOCCOc1ccccc1OC[C@@H](O)CNC(C)C | 0.55 | – |
| – | – | 0.003 | 0.4 | – | CC(C)NC[C@@H](O)COc1ccccc1OCCCCCCOc1ccccc1OC[C@@H](O)CNC(C)C | 0.13 | 0.399 |
| – | – | 0.035 | 0.00064 | – | CC(C)NC[C@H](O)COc1ccccc1OCCCOc1ccccc1OC[C@@H](O)CNC(C)C | 0.22 | 0.768 |
| – | – | 0.15 | 0.015 | – | CC(C)NC[C@H](O)COc1ccccc1OCCOCCOc1ccccc1OC[C@@H](O)CNC(C)C | 0.39 | 0.384 |

Further lines, the molecule ahead of its results:

| SMILES | ED50 [1] | ED50 [2] | Affinity constant [3] [µM] | Affinity constant [4] [µM] | ED50 [5] [mg/kg] | Ratio (Rattus norvegicus [6]) | ED50 (Rattus norvegicus [7]) [mg/kg] |
| --- | --- | --- | --- | --- | --- | --- | --- |
| CC(C)NC[C@H](O)COc1ccc(OCCCCCCCCCCOc2ccc(OC[C@@H](O)CNC(C)C)cc2)cc1 | inactive | inactive | 0.022 | > 10 | – | – | – |
| CC(C)NC[C@H](O)COc1ccc(OCCOCCOCCOc2ccc(OC[C@@H](O)CNC(C)C)cc2)cc1 | – | – | 0.01 | 0.03 | 0.05 | 185 | – |
| CC(C)NC[C@H](O)COc1ccc(OCCCCCCCCOc2ccc(OC[C@@H](O)CNC(C)C)cc2)cc1 | – | – | 0.44 | 1.5 | – | – | – |
| CC(C)NCC(O)COc1cccc2ccccc12 (stereo not given) [PROPRANOLOL] | – | – | – | – | – | – | 0.143 |
| CC(C)NC[C@H](O)COc1ccc(OCCCOc2ccc(OC[C@@H](O)CNC(C)C)cc2)cc1 | – | – | 0.2 | 0.24 | – | > 1.74 | 1.15 |
| CC(C)NC[C@H](O)COc1ccc(OCCCCCCCCCCCCCCOc2ccc(OC[C@@H](O)CNC(C)C)cc2)cc1 | – | – | 2.2 | > 10 | – | – | – |
| CC(C)NC[C@H](O)COc1ccc(OCCOCCOCCOCCOc2ccc(OC[C@@H](O)CNC(C)C)cc2)cc1 | – | – | 0.1 | 0.23 | 0.282 | > 70 | – |
| CC(C)NC[C@H](O)COc1cccc(OCCOCCOc2cccc(OC[C@@H](O)CNC(C)C)c2)c1 | – | – | 1 | 0.031 | – | – | – |
| CC(C)NC[C@H](O)COc1ccc(OCCCCCCCCCCCCOc2ccc(OC[C@@H](O)CNC(C)C)cc2)cc1 | – | – | 0.1 | 10 | – | – | – |
| CC(C)NC[C@H](O)COc1ccc(OCCOCCOc2ccc(OC[C@@H](O)CNC(C)C)cc2)cc1 | – | – | 0.01 | 0.36 | – | 192 | 0.052 |
| CC(C)NC[C@H](O)COc1ccc(OCCCCCCOc2ccc(OC[C@@H](O)CNC(C)C)cc2)cc1 | – | – | 0.01 | > 10 | – | 3.3 | 0.776 |
| CC(C)NC[C@H](O)COc1ccc(OCCCCCCCCCCCCCCCCCCCCOc2ccc(OC[C@@H](O)CNC(C)C)cc2)cc1 | – | – | 2.5 | 0.42 | – | – | – |
| CC(C)NC[C@H](O)COc1cccc(OCCCOc2cccc(OC[C@@H](O)CNC(C)C)c2)c1 | – | – | 0.7 | 0.007 | – | 1.56 | 0.653 |
